Data published in PubChem BioAssay AID588842 (Broad Institute, 2011).
Results filed as inconclusive are left out. The source made the active and inactive calls.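 Rule for the calls: active = cytotoxic compounds whose fitted half-effect concentration is at most twice the top tested dose in every test run; inconclusive = test runs disagree, or a flat moderate drop, or a poor fit; inactive = inactive in every run, including wrong-direction effects.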

Columns and labels:
[1] = ldlA[mSR-BI] cell viability loss – CellTiter-Glo ATP, 24 h, dry powder, set 4, cytotoxicity control for HDL uptake inhibitor project, dose response (AID 588842); conditions: ldlA[mSR-BI] CHO cells viability, CellTiter-Glo ATP, 24 h
Summary of the method: (§1)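 Test system: ldlA[mSR-BI] cells / Buffer or medium: Ham's F12 medium with 10% FCS and PSG / Timing: 24 h compound exposure at 37 °C, then 10 min CellTiter-Glo incubation / Detection: luciferase luminescence reporting cellular ATP, CellTiter-Glo reagent / Measure: IC50 from compound dose-response curves of cell viability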

[2] = system: ldlA[mSR-BI] CHO cells viability, CellTiter-Glo ATP, 24 h; test: as above
Summary of the method: as §1

SMILES	activity change, negative = cytotoxicity ([1]; at 35 µM (top of the series))	AC50 [2] [µM]	also measured
CCC(=O)N1CCc2cc(-c3csc(NC(=O)c4ccc(Cl)cc4)n3)ccc21	-5.95% (inactive)		
COc1ccc(-c2nnn(CC(=O)N(C3CCCCC3)C(C)C(=O)NC3CCCC3)n2)cc1OC (configuration not stated)	-11.1% (inactive)		
CCC(=O)N1CCc2cc(-c3csc(NC(=O)c4cnco4)n3)ccc21	-1.99% (inactive)		
COc1c(NC(=O)C(=O)c2ccc(OCCN3CCOCC3)c3ccccc23)cc(C(C)(C)C)cc1NS(C)(=O)=O		15.5	
C[C@@H]1CN([C@H](C)CO)C(=O)c2cc(NC(=O)Cc3cn(C)c4ccccc34)ccc2O[C@H]1CN(C)S(=O)(=O)c1ccc(Cl)cc1	-19% (inactive)		
C[C@@H]1CN([C@H](C)CO)C(=O)c2cc(NC(=O)Cc3cn(C)c4ccccc34)ccc2O[C@H]1CN(C)S(=O)(=O)c1ccc(F)cc1		47.7	
CCC(=O)N1CCc2cc(-c3csc(NC(=O)c4ccccc4)n3)ccc21		67.8	
CCOc1ccccc1/C=C/c1onc(C)c1S(=O)(=O)N1CCC(C(=O)NC(C)(C)C)CC1		30.1	
CC(C)NC(=O)Nc1cccc2c1O[C@H](CN(C)Cc1ccc(Cl)c(Cl)c1)[C@@H](C)CN([C@@H](C)CO)C2=O		58	
CC(C(=O)NC1CCCC1)N(C(=O)Cc1ccccc1)C1CCCCC1 (configuration not stated)	-1.74% (inactive)		
CC(C(=O)NC1CCCC1)N(C(=O)Cn1nnc(-c2ccc3c(c2)OCO3)n1)C1CCCCC1 (configuration not stated)	-16.1% (inactive)		
CCOc1ccc(NC(=O)CN2CCN(CC(=O)Nc3cc(OC)cc(OC)c3)CC2)cc1			activity change, negative = cytotoxicity ([1]; at 68 µM (top of the series)): -20% (inactive)
CCCCCCC1CCC/C1=N\NC(N)=S (configuration not stated)		3.86	
CCC(=O)N1CCc2cc(-c3csc(NC(=O)c4cccnc4)n3)ccc21	-3.5% (inactive)		
CCC(=O)N1CCc2cc(-c3csc(NC(=O)c4ccc(OC)cc4)n3)ccc21	-11.6% (inactive)		
O=C(Nc1nc(-c2ccc3c(c2)CCN3S(=O)(=O)c2ccccc2)cs1)c1ccco1	-30.8% (inactive)		
CCC(=O)N1CCc2cc(-c3csc(NC(=O)c4ccncc4)n3)ccc21	-2.04% (inactive)		
CCC(=O)N1CCc2cc(-c3csc(NC(=O)c4ccc(F)cc4)n3)ccc21		48.2	
C[C@H]1CN([C@@H](C)CO)C(=O)c2cccc(NC(=O)Nc3ccccc3)c2O[C@@H]1CN(C)Cc1ccc(Cl)c(Cl)c1		29.8	
CCC(=O)N1CCc2cc(-c3csc(N)n3)ccc21	-18.4% (inactive)		
CCC(=O)N1CCc2cc(-c3csc(NC(=O)c4ccoc4)n3)ccc21	-8.58% (inactive)		
CCC(=O)N1CCc2cc(-c3csc(NC(=O)c4ccco4)n3)ccc21	-17.6% (inactive)		
